Measurements from ChEMBL document CHEMBL1150667, “New cytotoxic constituents from the Formosan soft corals Clavularia viridis and Clavularia violacea” (2002).
Converted amounts (≈) assume the structure as drawn.

Experiments:
Type in all cases: functional
A549 = assay: Cytotoxicity against human A549 cells; settings: for EC50: Homo sapiens, A549, read-out: ED50 (the source's name)
Procedure, shortened: (§1)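 Human lung adenocarcinoma (A549) and colon adenocarcinoma (HT-29) lines obtained from ATCC. Cytotoxicity assayed in cell culture following a previously published standard procedure.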

HT-29 = assay: Cytotoxicity against human HT-29 cells; settings: read-out: ED50 (the source's name); procedure, shortened: as §1
P388 = assay: Cytotoxicity against mouse P388 cells; settings: for EC50: Mus musculus, P388, read-out: ED50 (the source's name)
Procedure, shortened: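 Mouse lymphocytic leukemia P-388 cells obtained from an academic laboratory (University of Illinois at Chicago). Cytotoxicity assayed in cell culture following a previously published standard procedure.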

**Q.** What does the source list for `CC(C)[C@@H](C)CC[C@@H](C)[C@H]1CC[C@H]2[C@@H]3C[C@@H](O)[C@@]4(O)C=C[C@@H](O)C(=O)[C@]4(C)[C@H]3[C@H](O)C[C@]12C` [STOLONIFERONE F]?
**A.** EC50 (A549): 3.69 µg/mL (≈ 7.98 µM); EC50 (HT-29): 6.46 µg/mL (≈ 14 µM); EC50 (P388): 2.36 µg/mL (≈ 5.1 µM)

**Q.** How did the ED50 (A549) turn out when `CC(C)[C@@H](C)CC[C@@H](C)[C@H]1CC[C@H]2[C@@H]3C[C@@H](O)C4=CC=CC(=O)[C@]4(C)[C@H]3[C@H](O)C[C@]12C` [STOLONIFERONE E] was run?
**A.** The ED50 was 3.2 ×10⁻⁴ ug/ml.

**Q.** And the EC50 (HT-29)?
**A.** The EC50 was 0.0091 µg/mL (≈ 0.0212 µM).

**Q.** What about the ED50 (P388) of the same compound?
**A.** Its ED50 is 1.2 ×10⁻⁴ ug/ml.

**Q.** With `C=C(CC[C@@H](C)[C@H]1CC[C@H]2[C@@H]3C[C@@H](O)[C@@]4(O)C=C[C@@H](O)C(=O)[C@]4(C)[C@H]3[C@H](O)C[C@]12C)C(C)C` [STOLONIFERONE G] as the compound, how does the EC50 (A549) read?
**A.** The EC50 was 3.58 µg/mL (≈ 7.77 µM).

**Q.** And the EC50 (HT-29)?
**A.** Its EC50 is 5.86 µg/mL (≈ 12.7 µM).

**Q.** What about the EC50 (P388) of the same compound?
**A.** Its EC50 is 2.12 µg/mL (≈ 4.6 µM).

**Q.** With `CCCCC/C=C\C[C@]1(OC(C)=O)C=CC(=O)/C1=C/C=C/CCCC(=O)OC` [CLAVIRIDENONE E] as the compound, how does the EC50 (A549) read?
**A.** The EC50 was 0.41 µg/mL (≈ 1.06 µM).

**Q.** What about the EC50 (HT-29) of the same compound?
**A.** Its EC50 is 1.02 µg/mL (≈ 2.63 µM).

**Q.** What about the EC50 (P388) of the same compound?
**A.** Its EC50 is 0.11 µg/mL (≈ 0.283 µM).

**Q.** What does the source list for `C=C1C(=O)O[C@H]2/C=C(\C)C[C@H](OC(C)=O)/C=C(\C)C[C@H](OC(C)=O)/C=C(\C)CC[C@H]12` [CLAVIOLIDE]?
**A.** EC50 (A549): 4.91 µg/mL (≈ 11.8 µM); EC50 (HT-29): 0.84 µg/mL (≈ 2.02 µM); EC50 (P388): 0.38 µg/mL (≈ 0.912 µM)
